Measurements gathered from unrelated publications.

CO[C@H]1C[C@@H]2CC[C@@H](C)[C@@](O)(O2)C(=O)C(=O)N2CCCC[C@H]2C(=O)O[C@H]([C@H](C)C[C@@H]2CC[C@@H](O)[C@H](OC)C2)CC(=O)[C@H](C)/C=C(\C)[C@@H](O)[C@@H](OC)C(=O)[C@H](C)C[C@H](C)/C=C/C=C/C=C/1C
solubility (aqueous buffer; 18 h; pH 7.4): 6.03 µM

CCOc1ccc(Nc2c3c(nc4ccccc24)CCC3)cc1
solubility (nephelometry; aqueous buffer; 30 min; pH 6.5): 12.5 to 25 µg/mL

CCOC(=O)C1=C(CN2CCOCC2)NC(c2nccs2)=NC1c1ccc(F)cc1Br (stereo not drawn)
solubility (HPLC; aqueous buffer; pH 2): 183 µg/mL

Cc1ccc(Oc2ccc(NC(=O)CNc3ccccc3N3CCCC3=O)cc2)cc1
solubility (PBS; pH 7.4): 9.1 µM

COc1cnc(Nc2cnnc3ccc(-c4ccc(N5CCN(C)CC5)cc4)cc23)nc1
solubility (aqueous buffer; pH 7.4; 25 °C): 26 µM

O=C(Nc1ccc(OC(F)(F)F)cc1)N[C@H]1CC[C@H](Oc2ccc(C(=O)O)cc2)CC1
solubility (simulated gastric fluid; 30 min; pH 1; 37 °C; acidic): 0.0005 µg/mL

CN(C)CCOc1ccc2c(=O)c3c([nH]c2c1)CCCC3
solubility (absorbance; aqueous buffer; 90 min; pH 7.4): > 500 µM

Cn1cc(Nc2ncnc3ccc(-c4cccc(N5CCOCC5)c4)cc23)cn1
solubility (aqueous buffer; pH 7.4; 25 °C): 1.5 µM

COc1cccc(Cn2nc(-c3ccc(CO)o3)c3ccccc32)c1
solubility (aqueous buffer; 6 h; pH 7.4): 1 µg/mL

O=C(O)c1cc(-c2ccc(-n3ccnn3)cc2)c2ccc(-c3ccc(C(F)(F)F)cc3)cc2c1
solubility (aqueous buffer; pH 4): 0.19 µg/mL

CCN(CC)CCCOc1ccc2c(=O)c3c([nH]c2c1)CCCC3
solubility (absorbance; aqueous buffer; 90 min; pH 7.4): > 500 µM

COc1cc(NC(=O)Cn2cc(Cl)c3ccc(-c4cnn(C)c4)cc32)cc(OC)c1OC
solubility (PBS; pH 7.4): < 2.7 µM

CN(c1ncco1)c1ncnc2ccc(-c3cccc(N4CCOCC4)c3)cc12
solubility (aqueous buffer; pH 7.4; 25 °C): 802 µM

Cc1ccc(N(C)c2ccc(NC(=O)CN(C)c3ccccc3N3CCCC3=O)cn2)cc1
solubility (PBS; pH 7.4): 44 µM

C[C@@H]1COCCN1c1cccc(-c2ccc3ncnc(Nc4ncco4)c3c2)c1
solubility (aqueous buffer; pH 7.4; 25 °C): 23 µM

COc1cc(NC(=O)Cn2ccc3cc(F)c(-c4cnn(C)c4)cc32)cc(OC)c1OC
solubility (PBS; pH 7.4): < 2.7 µM

Cc1ccccc1CN1C(=O)C2=C(CCN(Cc3ccccc3)C2)N2CCN=C12
solubility (shake flask; aqueous buffer; pH 4): 92100 µg/mL

c1cc(-c2ccc3ncnc(NC4CCOCC4)c3c2)cc(N2CCOCC2)c1
solubility (aqueous buffer; pH 7.4; 25 °C): 202 µM

COc1cc(Cn2nc(-c3ccc(CO)o3)c3ccccc32)ccn1
solubility (aqueous buffer; 6 h; pH 7.4): > 33 µg/mL

c1cc(-c2ccc3ncnc(Nc4ncco4)c3c2)nc(N2C[C@H]3C[C@@H]2CO3)n1
solubility (aqueous buffer; pH 7.4; 25 °C): 48 µM

CC(C)(C)OC(=O)N1CCC(Oc2ccc3c(=O)c4c(F)cc(Cl)cc4[nH]c3c2)C1 (stereo not drawn)
solubility (absorbance; aqueous buffer; 90 min; pH 7.4): < 3.12 µM

Cc1nsc(-c2nnc3n2CCN(C(=O)c2ccc(F)cc2)[C@@H]3C)n1
solubility (aqueous buffer; pH 7.4): 350 µg/mL

CNS(=O)(=O)c1ccc(Nc2ncc(C(F)(F)F)c(N3CCC[C@](C)(O)C3)n2)c(C)c1
solubility (PBS; 2 h; pH 7.4): 37 µM

CC(=O)O[C@@H]1CC[C@@]2(C)[C@@H](CC[C@]3(C)[C@@H]2C(=O)C=C2[C@@H]4[C@@H](C)[C@H](C)CC[C@]4(C)CC[C@]23C)[C@@]1(C)C(=O)O
solubility (PBS; pH 7.4): 6.45 µg/mL

Cc1ccc(Nc2cnnc3ccc(-c4ccc(N5CCN(C)CC5)cc4)cc23)cn1
solubility (aqueous buffer; pH 7.4; 25 °C): 60 µM

CNS(=O)(=O)c1ccc(Nc2ncc3cc(Cl)c(=O)n(C4CCCC4)c3n2)c(C)c1
solubility (PBS; 2 h; pH 7.4): 0.3 µM

CC(=O)N[C@@H](CS)C(=O)O
solubility (aqueous buffer; pH 7.5): 164000 µg/mL

Cc1cc(-c2ccnc3[nH]cc(F)c23)cc(F)c1[C@@]1(O)[C@H](C)CN(C2CCS(=O)(=O)CC2)C[C@@H]1C
solubility (aqueous buffer): > 50 µg/mL

CCN(c1ccc(C)cc1)c1ccc(NC(=O)CN(C)c2ccccc2N2CCCC2=O)cn1
solubility (PBS; pH 7.4): 3.4 µM

CNS(=O)(=O)c1ccc(Nc2ncc(C(F)(F)F)c([C@H]3CC[C@](C)(O)CC3)n2)c(C)c1
solubility (FaSSIF; 2 h): 14 µM

c1cc(-c2ccc3ncnc(Nc4ncco4)c3c2)nc(N2CCOCC2)n1
solubility (aqueous buffer; pH 7.4; 25 °C): 3 µM

Cc1ccc(C(C)(C)c2ccc(NC(=O)CN(C)c3ccccc3N3CCCC3=O)cc2)cc1
solubility (PBS; pH 7.4): 2.5 µM

Cc1c(Cl)cccc1-c1ccc2c(c1)N(Cc1noc(C3CCC3)n1)C(=O)CO2
solubility (PBS; 8 h; pH 7.4): 100 µM

COc1ncccc1Cn1nc(-c2ccc(CO)o2)c2ccccc21
solubility (aqueous buffer; 6 h; pH 7.4): > 33 µg/mL

CCCCN(CCCC)CCCOc1ccc2c(=O)c3c([nH]c2c1)CCCC3
solubility (absorbance; aqueous buffer; 90 min; pH 7.4): > 500 µM

CCOC(=O)C1=C(CN2CCC[C@@H]2C(=O)Nc2ccc(B(O)O)cc2)NC(c2nccs2)=N[C@H]1c1ccc(F)cc1Br
solubility (HPLC; aqueous buffer; pH 7.4): 4.14 µg/mL

COc1ccccc1Cn1nc(-c2ccc(CO)o2)c2ccccc21
solubility (aqueous buffer; 6 h; pH 7.4): 1 µg/mL

Cc1ccc(Oc2ccc(NC(=O)CNc3ccccc3-n3cncn3)cc2)cc1
solubility (PBS; pH 7.4): 15 µM

OCc1ccc(-c2nn(Cc3cccnc3)c3cccnc23)o1
solubility (aqueous buffer; 6 h; pH 7.4): > 30 µg/mL

CC(C)(C(=O)O)[C@H](NC(=O)Cc1cccc(I)c1)c1ccc2oc(=O)[nH]c2c1
solubility (aqueous buffer; pH 6.8): > 700 µM

CN1CCN(c2cccc(-c3ccc4ncnc(Nc5ccc(Cl)c(Cl)c5)c4c3)c2)CC1
solubility (aqueous buffer; pH 7.4; 25 °C): < 1.7 µM

c1ccc(Oc2ccc(Nc3c4c(nc5ccccc35)CCC4)cc2)cc1
solubility (nephelometry; aqueous buffer; 30 min; pH 6.5): 1.6 to 3.1 µg/mL

Cc1ccc(Nc2ncnc3ccc(-c4cccc(N5CCOCC5)c4)cc23)cc1
solubility (aqueous buffer; pH 7.4; 25 °C): 0.9 µM

NCc1ccc(-c2nn(Cc3ccncc3)c3ccccc23)o1
solubility (aqueous buffer; 6 h; pH 7.4): > 30 µg/mL

CC(C)(C)OC(=O)N1CCC(Oc2ccc3c(=O)c4c(Cl)cc(F)cc4[nH]c3c2)CC1
solubility (absorbance; aqueous buffer; 90 min; pH 7.4): < 3.12 µM
